ChEMBL document CHEMBL3785075, “Novel Water-Soluble Amphotericin B-PEG Conjugates with Low Toxicity and Potent in Vivo Efficacy” (J Med Chem, 2016)
≈ marks a conversion by molar mass, not a printed value. Calls of active or inactive are those of the source. The calls are words filed in the database; no cut-off is given here.

Tests used:
[1] = Clearance in ICR mouse at 1 mg/kg, iv after 24 hrs by HPLC analysis; format: ADME, organism-based; details: in vivo
[2] = system: Mus musculus; test: AUC(0 to 24 hrs) in ICR mouse at 1 mg/kg, iv after 24 hrs by HPLC analysis; format: ADME, organism-based; design: dose 1 mg/kg, time < 24 hr, route intravenous; details: in vivo
[3] = Volume of distribution in ICR mouse at 1 mg/kg, iv after 24 hrs by HPLC analysis; format: ADME, organism-based; details: in vivo
[4] = system: Candida albicans; test: Antifungal activity against Candida albicans CBS 562 infected in ICR mouse assessed as increase in survival rate of animal at 1 mg/kg after 24 days; format: functional, organism-based
[5] = Elimination rate constant in ICR mouse at 1 mg/kg, iv by HPLC analysis; format: ADME, organism-based; details: in vivo
[6] = system: Candida albicans; test: Antifungal activity against Candida albicans CBS 562 infected in ICR mouse assessed as fungal burden in mouse kidney at 1.75 mg/kg after 24 hrs; format: functional, organism-based
[7] = system: Candida albicans; test: Antifungal activity against Candida albicans CBS 562 infected in ICR mouse assessed as fungal burden in mouse spleen at 1 mg/kg after 24 hrs; format: functional, organism-based
[8] = system: Aspergillus fumigatus; test: Antifungal activity against Aspergillus fumigatus after 48 hrs by CLSI-M27-A3 method; format: functional
[9] = system: Candida albicans; test: Antifungal activity against Candida albicans CBS 562 infected in ICR mouse assessed as fungal burden in mouse kidney at 7 mg/kg after 24 hrs; format: functional, organism-based
[10] = Fraction unbound in ICR mouse plasma by HPLC analysis; format: ADME, cell-free
[11] = system: Candida albicans; test: Antifungal activity against Candida albicans after 48 hrs by CLSI-M27-A3 method; format: functional
[12] = system: Aspergillus terreus; test: Antifungal activity against Aspergillus terreus after 48 hrs by CLSI-M27-A3 method; format: functional
[13] = system: Candida albicans; test: Antifungal activity against Candida albicans CBS 562 assessed as viable cells at 2 times MIC after 2 hrs by time kill analysis relative to control; format: functional
[14] = Mean residence time(0 to 24 hrs) in ICR mouse at 7.5 mg/kg, iv after 24 hrs by HPLC analysis; format: ADME, organism-based; details: in vivo
[15] = system: Candida albicans; test: Antifungal activity against Candida albicans CBS 562 infected in ICR mouse assessed as increase in survival rate of animal at 3.5 mg/kg after 24 days; format: functional, organism-based
[16] = system: Candida albicans; test: Antifungal activity against Candida albicans CBS 562 infected in ICR mouse assessed as fungal burden in mouse kidney at 1 mg/kg after 24 hrs; format: functional, organism-based
[17] = system: Pichia kudriavzevii; test: Antifungal activity against Candida krusei after 48 hrs by CLSI-M27-A3 method; format: functional
[18] = system: Mus musculus; test: Metabolic stability in ICR mouse assessed as hydrolysis at 1 mg/kg, iv after 24 hrs by HPLC analysis; format: ADME, organism-based; details: in vivo
[19] = Toxicity against human RBC assessed as hemolytic activity at 6 ug/ml after 1 to 21 hrs; format: cell-based; details: erythrocyte
[20] = system: Candida albicans; test: Antifungal activity against Candida albicans CBS 562 infected in ICR mouse assessed as fungal burden in mouse spleen at 3.5 mg/kg after 24 hrs; format: functional, organism-based
[21] = system: Aspergillus flavus; test: Antifungal activity against Aspergillus flavus after 48 hrs by CLSI-M27-A3 method; format: functional
[22] = Elimination half life in ICR mouse at 1 mg/kg, iv by HPLC analysis; format: ADME, organism-based; details: in vivo, read-out: beta t1/2 (converted)
[23] = system: Rhizopus arrhizus; test: Antifungal activity against Rhizopus oryzae after 48 hrs by CLSI-M27-A3 method; format: functional
[24] = system: Aspergillus niger; test: Antifungal activity against Aspergillus niger after 48 hrs by CLSI-M27-A3 method; format: functional
[25] = Solubility of compound in saline by HPLC analysis; format: physicochemical
[26] = system: Candida albicans; test: Antifungal activity against Candida albicans CBS 562 infected in ICR mouse assessed as fungal burden in mouse kidney at 3.5 mg/kg after 24 hrs; format: functional, organism-based
[27] = system: Candida albicans; test: Antifungal activity against Candida albicans CBS 562 infected in ICR mouse assessed as fungal burden in mouse spleen at 7 mg/kg after 24 hrs; format: functional, organism-based
[28] = system: Mus musculus; test: Metabolic stability in ICR mouse at 1 mg/kg, iv after 48 hrs by HPLC analysis; format: ADME, organism-based; details: in vivo
[29] = system: Candida albicans; test: Antifungal activity against Candida albicans CBS 562 infected in ICR mouse assessed as fungal burden in mouse spleen at 1.75 mg/kg after 24 hrs; format: functional, organism-based
[30] = system: Candida albicans; test: Antifungal activity against Candida albicans CBS 562 infected in ICR mouse assessed as increase in survival rate of animal at 7 mg/kg after 24 days; format: functional, organism-based
[31] = system: Candida albicans; test: Antifungal activity against Candida albicans CBS 562 infected in ICR mouse assessed as increase in survival rate of animal at 1.75 mg/kg after 24 days; format: functional, organism-based
[32] = system: MEF; test: Cytotoxicity against mouse MEF cells assessed as cell viability after 24 hrs by MTT assay; format: cell-based
[33] = Toxicity in iv dosed ICR mouse; format: organism-based; details: in vivo
[34] = Volume of distribution in ICR mouse at 7.5 mg/kg, iv after 24 hrs by HPLC analysis; format: ADME, organism-based; details: in vivo
[35] = Mean residence time(0 to 24 hrs) in ICR mouse at 1 mg/kg, iv after 24 hrs by HPLC analysis; format: ADME, organism-based; details: in vivo
[36] = system: MEF; test: Cytotoxicity against mouse MEF cells assessed as cell viability at 1000 ug/ml after 24 hrs by MTT assay; format: cell-based
[37] = Chemical stability of compound in phosphate buffer saline assessed as hydrolysis after 4 hrs by HPLC analysis; format: physicochemical
In short: (§1)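 Conjugate incubated in phosphate-buffered saline; samples taken at 4 h and after prolonged incubation to 24 h; percent hydrolysis determined by HPLC.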

[38] = AUC(0 to 24 hrs) in ICR mouse at 7.5 mg/kg, iv after 24 hrs by HPLC analysis; format: ADME, organism-based; design: time < 24 hr, dose 7.5 mg/kg, route intravenous; details: in vivo
[39] = Elimination half life in ICR mouse at 7.5 mg/kg, iv by HPLC analysis; format: ADME, organism-based; details: in vivo, read-out: beta t1/2 (converted)
[40] = Chemical stability of compound in phosphate buffer saline assessed as hydrolysis after 24 hrs by HPLC analysis; format: physicochemical; details: read-out: Drug degradation; in short: as §1
[41] = system: Mus musculus; test: Metabolic stability in ICR mouse assessed as hydrolysis at 7.5 mg/kg, iv after 24 hrs by HPLC analysis; format: ADME, organism-based; details: in vivo
[42] = Elimination rate constant in ICR mouse at 7.5 mg/kg, iv by HPLC analysis; format: ADME, organism-based; details: in vivo
[43] = system: Mus musculus; test: Metabolic stability in ICR mouse at 7.5 mg/kg, iv after 48 hrs by HPLC analysis; format: ADME, organism-based; details: in vivo
[44] = Clearance in ICR mouse at 7.5 mg/kg, iv after 24 hrs by HPLC analysis; format: ADME, organism-based; details: in vivo
[45] = system: Serum; test: Metabolic stability in mouse serum assessed as hydrolysis after 24 hrs by HPLC analysis; format: ADME

## C[C@@H]1[C@H](O)[C@@H](C)/C=C/C=C/C=C/C=C/C=C/C=C/C=C/[C@H](O[C@@H]2O[C@H](C)[C@@H](O)[C@H](N)[C@@H]2O)C[C@@H]2O[C@](O)(C[C@@H](O)C[C@@H](O)[C@H](O)CC[C@@H](O)C[C@@H](O)CC(=O)O[C@H]1C)C[C@H](O)[C@H]2C(=O)O [AMPHOTERICIN B]
[1]
  clearance: 0.00417 mL/min
[2]
  AUC: 63.983 µg·h/mL
[3]
  Vd: 0.006 L
[4]
  Activity: Active
[5]
  k el: 1.19e-05 s⁻¹
[6]
  Activity: Active
[7]
  Activity: Active
[8]
  MFC: 0.5 µg/mL (≈ 0.541 µM)
  MIC: 0.25 µg/mL (≈ 0.271 µM)
[9]
  Activity: Active
[10]
  fraction unbound: 0.11
[11]
  MFC: 0.5 µg/mL (≈ 0.541 µM)
  MIC: 0.25 µg/mL (≈ 0.271 µM)
[12]
  MFC: 4 µg/mL (≈ 4.33 µM)
  MIC: 2 µg/mL (≈ 2.16 µM)
[13]
  Activity: 100%
[14]
  MRT last: 9.66 h
[15]
  Activity: Active
[16]
  Activity: Active
[17]
  MFC: 1 µg/mL (≈ 1.08 µM)
  MIC: 0.5 µg/mL (≈ 0.541 µM)
[18]
  Stability: Stable
[19]
  Activity: Toxic
[20]
  Activity: Active
[21]
  MFC: 0.5 µg/mL (≈ 0.541 µM)
  MIC: 0.5 µg/mL (≈ 0.541 µM)
[22]
  half-life: 16 h
[23]
  MFC: 250 µg/mL (≈ 271 µM)
  MIC: 0.25 µg/mL (≈ 0.271 µM)
[24]
  MFC: 0.5 µg/mL (≈ 0.541 µM)
  MIC: 0.5 µg/mL (≈ 0.541 µM)
[25]
  solubility: < 1 µg/mL
[26]
  Activity: Active
[27]
  Activity: Active
[28]
  Stability: Unstable
[29]
  Activity: Active
[30]
  Activity: Active
[31]
  Activity: Active
[32]
  IC50: 6.6 µg/mL (≈ 7.14 µM)
[33]
  MTD: 1.1 mg/kg

## COC(=O)[C@H]1[C@@H]2C[C@@H](O[C@@H]3O[C@H](C)[C@@H](O)[C@H](NC(=O)CCOCCOCCOCCOCCOCCOCCOCCOCCN)[C@@H]3O)/C=C/C=C/C=C/C=C/C=C/C=C/C=C/[C@H](C)[C@@H](O)[C@@H](C)[C@H](C)OC(=O)C[C@H](O)C[C@H](O)CC[C@@H](O)[C@H](O)C[C@H](O)C[C@](O)(C[C@@H]1O)O2
[4]
  Activity: Active
[6]
  Activity: Active
[7]
  Activity: Active
[8]
  MFC: 2 µg/mL (≈ 1.47 µM)
  MIC: 1 µg/mL (≈ 0.734 µM)
[34]
  Vd: 0.002 L
[9]
  Activity: Active
[35]
  MRT last: 5.43 h
[36]
  Activity: Non-toxic
[10]
  fraction unbound: 0.9
[11]
  MFC: 2 µg/mL (≈ 1.47 µM)
  MIC: 1 µg/mL (≈ 0.734 µM)
[37]
  Stability: Stable
[12]
  MFC: 16 µg/mL (≈ 11.8 µM)
  MIC: 16 µg/mL (≈ 11.8 µM)
[13]
  Activity: 100%
[15]
  Activity: Active
[16]
  Activity: Active
[17]
  MFC: 4 µg/mL (≈ 2.94 µM)
  MIC: 2 µg/mL (≈ 1.47 µM)
[38]
  AUC(0-t) at 24 h: 421 µg·h/mL
[39]
  half-life: 3.15 h
[19]
  Activity: Non-toxic
[20]
  Activity: Active
[21]
  MFC: 2 µg/mL (≈ 1.47 µM)
  MIC: 2 µg/mL (≈ 1.47 µM)
[40]
  degraded at 24 h: 0.8%
[41]
  Stability: Stable
[42]
  k el: 6.11e-05 s⁻¹
[23]
  MFC: 4000 µg/mL (≈ 2940 µM)
  MIC: 4 µg/mL (≈ 2.94 µM)
[24]
  MFC: 2 µg/mL (≈ 1.47 µM)
  MIC: 2 µg/mL (≈ 1.47 µM)
[25]
  solubility: 700 µg/mL (≈ 514 µM)
[43]
  Stability: Unstable
[44]
  clearance: 0.00847 mL/min
[26]
  Activity: Active
[45]
  Stability: Stable
[27]
  Activity: Active
[29]
  Activity: Active
[30]
  Activity: Active
[31]
  Activity: Active
[33]
  MTD: 42 mg/kg

## C[C@@H]1[C@H](O)[C@@H](C)/C=C/C=C/C=C/C=C/C=C/C=C/C=C/[C@H](O[C@@H]2O[C@H](C)[C@@H](O)[C@H](NC(=O)CCOCCOCCOCCOCCOCCOCCOCCOCCN)[C@@H]2O)C[C@@H]2O[C@](O)(C[C@@H](O)C[C@@H](O)[C@H](O)CC[C@@H](O)C[C@@H](O)CC(=O)O[C@H]1C)C[C@H](O)[C@H]2C(=O)O
[8]
  MFC: 4 µg/mL (≈ 2.97 µM)
  MIC: 4 µg/mL (≈ 2.97 µM)
[11]
  MFC: 4 µg/mL (≈ 2.97 µM)
  MIC: 1 µg/mL (≈ 0.742 µM)
[37]
  Stability: Stable
[12]
  MFC: 32 µg/mL (≈ 23.7 µM)
  MIC: 32 µg/mL (≈ 23.7 µM)
[17]
  MFC: 8 µg/mL (≈ 5.94 µM)
  MIC: 4 µg/mL (≈ 2.97 µM)
[19]
  Activity: Toxic
[21]
  MFC: 4 µg/mL (≈ 2.97 µM)
  MIC: 4 µg/mL (≈ 2.97 µM)
[40]
  degraded at 24 h: 0.5%
[23]
  MFC: 8000 µg/mL (≈ 5940 µM)
  MIC: 8 µg/mL (≈ 5.94 µM)
[24]
  MFC: 1 µg/mL (≈ 0.742 µM)
  MIC: 1 µg/mL (≈ 0.742 µM)
[25]
  solubility: 5500 µg/mL (≈ 4080 µM)
[32]
  IC50: 280 µg/mL (≈ 208 µM)
[33]
  MTD: 22 mg/kg
